Assay results published in ChEMBL document CHEMBL2429849, “Substrate-based fragment identification for the development of selective, nonpeptidic inhibitors of striatal-enriched protein tyrosine phosphatase” (J Med Chem, 2013).

Key:
[1] = molecular target: T1, Receptor-type tyrosine-protein phosphatase C (Homo sapiens, UniProt P08575); test: Inhibition of human CD45 using pNPP as substrate after 5 mins by spectrophotometric plate reader analysis
T1 sequence (P08575 whole entry): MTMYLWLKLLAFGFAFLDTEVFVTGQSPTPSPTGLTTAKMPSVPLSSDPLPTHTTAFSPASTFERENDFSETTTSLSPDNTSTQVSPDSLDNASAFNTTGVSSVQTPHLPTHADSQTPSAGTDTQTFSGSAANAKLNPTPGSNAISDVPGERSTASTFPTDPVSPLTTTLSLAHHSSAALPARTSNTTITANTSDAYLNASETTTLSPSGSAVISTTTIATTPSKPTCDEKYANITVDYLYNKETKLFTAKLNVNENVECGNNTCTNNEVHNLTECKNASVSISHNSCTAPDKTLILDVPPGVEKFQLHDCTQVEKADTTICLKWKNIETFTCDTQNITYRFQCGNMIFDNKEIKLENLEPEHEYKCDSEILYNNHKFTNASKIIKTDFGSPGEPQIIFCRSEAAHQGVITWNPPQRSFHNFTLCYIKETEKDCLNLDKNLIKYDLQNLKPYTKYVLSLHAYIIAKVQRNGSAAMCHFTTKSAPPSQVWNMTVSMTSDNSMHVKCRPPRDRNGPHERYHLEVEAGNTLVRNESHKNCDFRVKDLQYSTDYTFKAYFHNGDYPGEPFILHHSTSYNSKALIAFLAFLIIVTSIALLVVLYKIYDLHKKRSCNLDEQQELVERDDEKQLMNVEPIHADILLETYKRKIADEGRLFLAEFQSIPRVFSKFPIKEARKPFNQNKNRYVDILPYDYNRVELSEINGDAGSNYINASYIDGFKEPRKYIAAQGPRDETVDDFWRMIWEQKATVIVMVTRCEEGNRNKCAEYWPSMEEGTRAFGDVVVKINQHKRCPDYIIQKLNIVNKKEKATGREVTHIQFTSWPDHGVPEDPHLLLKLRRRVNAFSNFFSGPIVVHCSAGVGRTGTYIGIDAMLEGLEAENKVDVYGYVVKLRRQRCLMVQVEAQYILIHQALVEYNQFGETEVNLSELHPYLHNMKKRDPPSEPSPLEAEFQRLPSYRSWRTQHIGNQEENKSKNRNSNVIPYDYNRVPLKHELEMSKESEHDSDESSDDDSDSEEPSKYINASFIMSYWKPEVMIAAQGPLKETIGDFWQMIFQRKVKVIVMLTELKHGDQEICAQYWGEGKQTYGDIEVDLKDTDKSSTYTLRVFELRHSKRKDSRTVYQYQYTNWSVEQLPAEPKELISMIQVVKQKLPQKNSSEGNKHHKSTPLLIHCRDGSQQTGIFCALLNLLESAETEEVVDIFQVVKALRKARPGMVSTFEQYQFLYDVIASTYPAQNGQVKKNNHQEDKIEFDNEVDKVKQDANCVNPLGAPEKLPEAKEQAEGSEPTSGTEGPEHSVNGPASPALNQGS
How it was run: (§1)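 Enzyme preincubated 5 min at 27 °C with serially diluted inhibitor (from DMSO) in imidazole/NaCl buffer pH 7.0 with 0.01% Triton X-100 and 5 mM DTT. Started with pNPP (500 μM in assay) and read at 405 nm for 20 min. The pNPP KM was measured for each enzyme. Ki from nonlinear regression of substrate–velocity curves at several inhibitor levels; at least duplicate.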

Homo sapiens [2] = organism: Homo sapiens; test: Selectivity ratio of Ki for human MKP5 to Ki for human STEP
How it was run: (§2)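 STEP, CD45, LAR and TC-PTP used pNPP (500 μM) in imidazole/NaCl pH 7.0 with Triton X-100, read at 405 nm for 20 min. MKP5 used DiFMUP in Tris-HCl pH 8.0. The enzyme's own pNPP KM was used in analysis; ratio of the Ki values.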

[3] = molecular target: T2, Tyrosine-protein phosphatase non-receptor type 2 (Homo sapiens, UniProt P17706); test: Inhibition of human TC-PTP using pNPP as substrate after 5 mins by spectrophotometric plate reader analysis
T2 sequence (P17706 whole entry): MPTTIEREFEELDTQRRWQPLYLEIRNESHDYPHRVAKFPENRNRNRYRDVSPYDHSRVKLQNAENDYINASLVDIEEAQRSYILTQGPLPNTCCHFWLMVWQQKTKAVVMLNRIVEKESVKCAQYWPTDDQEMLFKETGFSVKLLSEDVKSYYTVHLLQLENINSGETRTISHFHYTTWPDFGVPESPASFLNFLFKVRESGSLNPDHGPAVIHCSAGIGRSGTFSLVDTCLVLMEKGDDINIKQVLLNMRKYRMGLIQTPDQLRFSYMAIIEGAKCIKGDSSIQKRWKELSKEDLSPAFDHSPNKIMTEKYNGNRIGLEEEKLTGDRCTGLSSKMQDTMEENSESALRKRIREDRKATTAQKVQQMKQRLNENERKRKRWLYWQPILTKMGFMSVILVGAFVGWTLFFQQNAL
How it was run: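 Selectivity assay using the STEP Ki protocol. Enzyme was preincubated 5 min at 27 °C with two- or three-fold inhibitor serial dilutions in DMSO, in imidazole/NaCl buffer at pH 7.0 with 0.01% Triton X-100 and 5 mM DTT. Reaction started with pNPP (500 μM in assay), read continuously at 405 nm for 20 min. Ki came from nonlinear regression of substrate-velocity curves, using this enzyme's pNPP KM; at least duplicate.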

Homo sapiens [4] = organism: Homo sapiens; test: Selectivity ratio of Ki for human TC-PTP to Ki for human STEP; how it was run: as §2
Homo sapiens [5] = organism: Homo sapiens; test: Selectivity ratio of Ki for human CD45 to Ki for human STEP; how it was run: as §2
[6] = molecular target: T3, Tyrosine-protein phosphatase non-receptor type 5 (Homo sapiens, UniProt P54829); test: Inhibition of human STEP using pNPP as substrate after 5 mins by spectrophotometric plate reader analysis
T3 sequence (P54829 whole entry): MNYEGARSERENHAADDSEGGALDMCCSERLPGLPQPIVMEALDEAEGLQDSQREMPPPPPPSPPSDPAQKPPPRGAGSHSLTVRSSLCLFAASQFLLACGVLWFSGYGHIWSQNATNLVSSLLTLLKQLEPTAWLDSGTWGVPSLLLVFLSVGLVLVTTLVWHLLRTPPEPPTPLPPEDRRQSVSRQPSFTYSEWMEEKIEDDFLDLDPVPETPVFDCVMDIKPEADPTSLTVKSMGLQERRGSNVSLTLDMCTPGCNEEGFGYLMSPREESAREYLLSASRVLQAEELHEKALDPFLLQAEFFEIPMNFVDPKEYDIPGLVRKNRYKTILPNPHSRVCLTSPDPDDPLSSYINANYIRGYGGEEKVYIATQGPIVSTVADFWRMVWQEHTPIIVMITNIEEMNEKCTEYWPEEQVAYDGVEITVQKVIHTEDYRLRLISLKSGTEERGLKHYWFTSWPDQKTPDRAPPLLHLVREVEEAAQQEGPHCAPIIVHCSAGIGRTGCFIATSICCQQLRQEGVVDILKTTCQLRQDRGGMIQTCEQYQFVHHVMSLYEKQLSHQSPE

[7] = molecular target: Receptor-type tyrosine-protein phosphatase F (Homo sapiens, UniProt P10586); test: Inhibition of human LAR using pNPP as substrate after 5 mins by spectrophotometric plate reader analysis; how it was run: as §1
[8] = molecular target: T4, Dual specificity protein phosphatase 10 (Homo sapiens, UniProt Q9Y6W6); test: Inhibition of human MKP5 using DiFMUP as substrate after 5 mins by spectrophotometric plate reader analysis
T4 sequence (Q9Y6W6 whole entry): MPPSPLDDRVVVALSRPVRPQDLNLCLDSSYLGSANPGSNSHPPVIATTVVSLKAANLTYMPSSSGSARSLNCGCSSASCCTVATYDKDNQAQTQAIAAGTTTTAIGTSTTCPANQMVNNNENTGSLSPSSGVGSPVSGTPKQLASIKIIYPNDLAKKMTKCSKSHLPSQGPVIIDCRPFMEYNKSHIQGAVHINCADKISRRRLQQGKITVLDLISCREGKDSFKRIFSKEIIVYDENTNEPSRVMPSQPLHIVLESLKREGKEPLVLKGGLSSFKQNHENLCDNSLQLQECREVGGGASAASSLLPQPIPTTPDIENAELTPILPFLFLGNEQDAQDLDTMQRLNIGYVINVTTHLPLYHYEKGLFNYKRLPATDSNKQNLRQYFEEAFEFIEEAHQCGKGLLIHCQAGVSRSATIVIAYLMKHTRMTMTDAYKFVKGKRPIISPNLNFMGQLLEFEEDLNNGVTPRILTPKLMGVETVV
How it was run: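 The […] substrate was DiFMUP. Buffer was Tris-HCl pH 8.0 with Triton X-100 and 5 mM DTT. Inhibitor was preincubated with enzyme for 5 min at 27 °C before adding substrate. Ki from nonlinear regression of initial-rate substrate–velocity data at several inhibitor concentrations; at least duplicate.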

Homo sapiens [9] = organism: Homo sapiens; test: Selectivity ratio of Ki for human LAR to Ki for human STEP; how it was run: as §2
[10] = substrate: COC(=O)[C@H](Cc1ccc(OP(=O)(O)O)cc1)NC(C)=O; test: (§3) Activity at human STEP measured for 20 mins by spectrophotometric plate reader analysis
How it was run: (§4)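 Substrate KM by coupled assay: STEP 100 nM with MESG 400 μM, PNP 1 U/mL, 5 mM DTT in imidazole/NaCl buffer with Triton X-100, pH 7.0; preincubated 3 min at 27 °C, then started with substrate (about 0–3.00 mM in assay, from DMSO). Followed 20 min at 360 nm, 27 °C; KM from Michaelis–Menten fit of initial rates.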

[11] = substrate: O=P(O)(O)Oc1cccc(Nc2ccccc2)c1; test: as §3; how it was run: as §4
[12] = substrate: CC(C)(C)CC(C)(C)c1ccc(OP(=O)(O)O)cc1; test: as §3; how it was run: as §4
[13] = substrate: O=[N+]([O-])c1ccc(OP(=O)(O)O)cc1; test: as §3; how it was run: as §4
[14] = substrate: CC(Cc1ccccc1)c1ccc(OP(=O)(O)O)cc1; test: as §3; how it was run: as §4
[15] = substrate: O=C(Oc1cccc(OP(=O)(O)O)c1)c1ccccc1; test: as §3; how it was run: as §4
[16] = substrate: O=P(O)(O)Oc1cccc(-c2ccccc2)c1; test: as §3; how it was run: as §4
[17] = substrate: O=C(Cc1ccc(OP(=O)(O)O)cc1)Nc1ccccc1; test: as §3; how it was run: as §4
[18] = substrate: O=P(O)(O)Oc1ccc(-c2ccccc2)cc1; test: as §3; how it was run: as §4
[19] = substrate: O=P(O)(O)Oc1ccccc1; test: as §3; how it was run: as §4

Receptor-type tyrosine-protein phosphatase F, sequence (P10586 whole entry): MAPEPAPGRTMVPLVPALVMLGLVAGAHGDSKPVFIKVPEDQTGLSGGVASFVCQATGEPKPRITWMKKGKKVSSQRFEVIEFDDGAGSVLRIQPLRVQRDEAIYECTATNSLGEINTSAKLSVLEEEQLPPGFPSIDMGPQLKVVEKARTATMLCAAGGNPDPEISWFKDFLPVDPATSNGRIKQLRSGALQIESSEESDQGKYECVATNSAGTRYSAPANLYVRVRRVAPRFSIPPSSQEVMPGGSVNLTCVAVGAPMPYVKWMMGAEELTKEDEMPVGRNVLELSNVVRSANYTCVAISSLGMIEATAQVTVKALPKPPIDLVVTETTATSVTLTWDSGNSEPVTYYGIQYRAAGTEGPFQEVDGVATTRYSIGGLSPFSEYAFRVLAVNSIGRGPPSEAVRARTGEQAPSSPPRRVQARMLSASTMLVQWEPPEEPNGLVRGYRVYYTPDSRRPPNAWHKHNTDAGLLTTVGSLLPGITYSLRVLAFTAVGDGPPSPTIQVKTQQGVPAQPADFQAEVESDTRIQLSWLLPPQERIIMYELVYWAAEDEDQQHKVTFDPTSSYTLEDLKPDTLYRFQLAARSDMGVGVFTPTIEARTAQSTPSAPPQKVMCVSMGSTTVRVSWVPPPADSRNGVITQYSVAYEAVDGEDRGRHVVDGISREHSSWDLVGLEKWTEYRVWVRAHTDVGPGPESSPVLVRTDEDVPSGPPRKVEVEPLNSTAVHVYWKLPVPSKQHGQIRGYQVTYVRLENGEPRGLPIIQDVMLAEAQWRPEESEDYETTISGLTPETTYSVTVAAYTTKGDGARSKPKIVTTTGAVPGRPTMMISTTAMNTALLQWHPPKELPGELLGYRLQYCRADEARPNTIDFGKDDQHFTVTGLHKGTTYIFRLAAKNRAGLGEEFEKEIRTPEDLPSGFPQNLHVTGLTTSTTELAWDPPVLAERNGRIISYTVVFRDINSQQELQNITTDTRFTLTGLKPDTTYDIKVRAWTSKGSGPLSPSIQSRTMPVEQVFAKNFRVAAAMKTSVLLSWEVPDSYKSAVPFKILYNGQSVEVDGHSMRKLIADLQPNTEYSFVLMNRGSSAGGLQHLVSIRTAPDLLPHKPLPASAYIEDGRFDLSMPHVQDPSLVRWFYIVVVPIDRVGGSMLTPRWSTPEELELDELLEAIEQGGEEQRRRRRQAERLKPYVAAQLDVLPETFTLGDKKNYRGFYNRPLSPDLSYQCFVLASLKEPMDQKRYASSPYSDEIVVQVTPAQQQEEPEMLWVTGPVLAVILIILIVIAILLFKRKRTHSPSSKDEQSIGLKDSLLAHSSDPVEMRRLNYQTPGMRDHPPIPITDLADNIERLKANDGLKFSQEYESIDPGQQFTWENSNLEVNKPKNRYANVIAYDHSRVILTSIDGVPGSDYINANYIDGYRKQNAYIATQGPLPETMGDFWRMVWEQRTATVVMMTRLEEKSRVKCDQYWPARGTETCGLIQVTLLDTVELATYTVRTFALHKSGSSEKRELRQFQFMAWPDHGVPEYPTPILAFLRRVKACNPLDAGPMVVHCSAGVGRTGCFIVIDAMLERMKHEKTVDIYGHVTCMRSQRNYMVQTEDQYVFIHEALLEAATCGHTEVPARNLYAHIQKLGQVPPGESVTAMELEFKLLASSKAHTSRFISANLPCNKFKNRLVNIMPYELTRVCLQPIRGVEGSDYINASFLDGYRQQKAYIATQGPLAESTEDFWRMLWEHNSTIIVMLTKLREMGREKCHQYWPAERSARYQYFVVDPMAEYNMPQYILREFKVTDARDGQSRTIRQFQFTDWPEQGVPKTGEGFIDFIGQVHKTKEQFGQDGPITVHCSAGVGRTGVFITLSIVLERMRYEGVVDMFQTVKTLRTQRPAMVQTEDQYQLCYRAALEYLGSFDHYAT

O=P(O)(O)C(F)(F)c1cccc(-c2cccc(C3CCCCC3)c2O)c1
Ki [1]: > 500 µM
Ratio Ki (Homo sapiens [2]): 7.5
Ki [3]: 71 µM
Ratio Ki (Homo sapiens [4]): 3.6
Ratio Ki (Homo sapiens [5]): > 25
Ki [6]: 20 µM
Ki [7]: > 900 µM
Ki [8]: 150 µM
Ratio Ki (Homo sapiens [9]): > 45

O=P(O)(O)C(F)(F)c1ccc(-c2ccccc2)cc1
Ki [6]: 120 µM

O=P(O)(O)C(F)(F)c1cccc(-c2ccccc2)c1
Ki [6]: 337 µM

CS(=O)(=O)Nc1cccc(-c2ccc(C(F)(F)P(=O)(O)O)cc2)c1
Ki [6]: 113 µM

O=P(O)(O)[C@@H](O)c1ccc(-c2cccc([C@H](O)c3ccc(Cl)c(Cl)c3)c2)cc1
Ki [6]: 93 µM

O=P(O)(O)[C@@H](O)c1ccc(-c2cccc([C@@H](O)c3ccc(Cl)c(Cl)c3)c2)cc1
Ki [6]: 88 µM

O=P(O)(O)C(F)(F)c1ccc(-c2cccc(Nc3ccccc3)c2)cc1
Ki [6]: 112 µM

CS(=O)(=O)Nc1ccccc1-c1ccc(C(F)(F)P(=O)(O)O)cc1
Ki [6]: 673 µM

B1: Tyrosine-protein phosphatase non-receptor type 5 (Homo sapiens), P54829 (protein)
chain: T3 sequence (P54829 whole entry)
Km [10]: 378 µM
Km [11]: 650 µM
Km [12]: 260 µM
Km [13]: 745 µM
Km [14]: 128 µM
Km [15]: 327 µM
Km [16]: 277 µM
Km [17]: 133 µM
Km [18]: 169 µM
Km [19]: 2730 µM
